b-catenin transl – modulators of beta-catenin nuclear translocation; HeLa beta-catenin nuclear translocation, immunofluorescence imaging; nuclear translocation activity, % at 5 µM; actives 0.3% (n = 190,000); AID 1665;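 active = nuclear translocation activity above 50% at 5 µM, with a well cell count of 50 or more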;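 note: per-cell ratio of nuclear to cytoplasmic median beta-catenin stain intensity; plate controls were DMSO negative control for no effect and GSK-3 inhibitor IX positive control for full effect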
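Read-out: Nuclear/cytoplasmic beta-catenin signal ratio, % activation | Assay system: Human HeLa cell line | Times: 24 h compound exposure at 37°C, 5% CO2 | Signal: Fluorescence imaging of beta-catenin antibody stain plus DAPI | Dosing: 5 µM primary, 0.02–20 µM confirmation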
APP 5UTR inh – APP translation inhibition; SH-SY5Y APP 5'UTR-luciferase reporter, luminescence; inhibition, % at 2 µM; actives 0.82% (n = 190,000); AID 1285;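 active = inhibition above a set limit, derived from the sample mean plus 3 SD, cut at about 45% in these data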
IEC-6 cytotox – kills IEC-6 intestinal cells in KLF5 counter-screen. inhibition, % at 5 µM. AID 1825. actives 0.78% (n = 290,000). IEC-6 cytotoxicity, luminescence viability;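 note: 0% = plate median of test compound wells and 100% = cytotoxic reference compound wells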
MT stabilizer – microtubule stabilizers in HeLa cells; % tubulin-high responders, % at 10 µM; actives 0.83% (n = 200,000); HeLa tubulin immunostaining HCS, 24 h; share of cells brighter than vehicle mean+2SD;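 active = plate Z-score above 3 for both tubulin-high and condensed-nucleus cell shares, with cell loss under 80%, at 10 µM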;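 note: anti alpha tubulin signal scored within the nucleus-defined area of each cell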
Ba/F3 V617F tox – loss of viability in JAK2V617F-driven Ba/F3 cells; Ba/F3 EpoR-JAK2V617F viability, ATP luminescence; inhibition, % at 5.6 µM; actives 1.1% (n = 220,000);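 active = inhibition above the campaign mean plus 3 SD over all tested compounds, cut at about 24% in these data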;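 note: cytokine-independent growth of Ba/F3 cells driven by EpoR plus mutant JAK2; 0% = DMSO-treated cells and 100% = JAK inhibitor I control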
BaF3 tox – reduces parental Ba/F3 cell viability, JAK2V617F counter-screen; inhibition, % at 5.6 µM; CellTiter-Glo ATP luminescence; actives 1.1% (n = 220,000);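 active = inhibition above a per-campaign cutoff, the mean inhibition of all tested compounds plus 3 SD, cut at about 27% in these data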;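 note: 0% = DMSO wells and 100% = JAK Inhibitor I control wells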
IEC-6 cytotox cf – confirmation of cytotoxic compounds in rat IEC-6 intestinal epithelial cells; inhibition, % at 5 µM; actives 63% (n = 1,900); IEC-6 rat intestinal epithelial viability, luminescence; shares compounds with IEC-6 cytotox;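 note: 0% = vehicle and 100% = reference cytotoxic drug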
The depositor's hits bear a star; nt = no result given; ! = not confirmed by another sample. Only some compounds are listed: those with a hit (about 2.2% of all), similar ones and a draw of the others. Cut-off read from the data, not from the text of the source, unless noted: active = inhibition above about 22%; inactive = the rest.

SMILES	b-catenin transl	APP 5UTR inh	IEC-6 cytotox	MT stabilizer	Ba/F3 V617F tox	BaF3 tox	IEC-6 cytotox cf
Clc1cncc(Cl)c1N/N=C/c1ccncc1	-1.6	-1.6	-5.8	2.5	-1.2	6.0	nt
O=C(c1cc(COc2ccc(F)c(F)c2)on1)N1CCN(C2CCCCC2)C(=O)C1	nt	nt	-10.0	nt	nt	nt	nt
C/C(CC(=O)Nc1ccccn1)=N\NC(=O)c1ccccc1	-3.3	-9.9	4.3	2.6	1.9	3.2	nt
O=C(Cn1nnc(-c2ccccc2NC(=O)c2ccco2)n1)Nc1ccccc1	-0.5	-4.2	5.4	14.5	1.5	3.0	nt
Fc1ccc(Nc2nc(N3CCOCC3)nc(N3CCOCC3)n2)cc1	nt	nt	2.0	nt	nt	nt	nt
Cc1ccc(OCc2nnc(SC(C)C(=O)O)n2-c2ccccc2)cc1 (centres undefined)	nt	nt	-2.9	nt	nt	nt	nt
CCS(=O)(=O)c1ncc(Cl)c(C(=O)Nc2ccc(S(=O)(=O)N(C)c3ccccc3)cc2)n1	nt	nt	101.0*	nt	nt	nt	27.7*
CCOc1ccccc1NC(=O)Cn1nnc(C(=O)NCc2ccc3c(c2)OCO3)c1N	nt	nt	50.6*	nt	nt	nt	27.6*
CCc1nnc(NC(=O)c2ccc(S(=O)(=O)N(CC)Cc3ccccc3)cc2)o1	1.8	14.7	26.4*	2.2	0.5	6.4	2.2
Cc1[nH]c2ccccc2c1/C=N/Nc1nc(Nc2ccc(F)cc2)nc(N2CCOCC2)n1	-6.5	12.6	56.0*	5.6	0.2	10.0	96.2*
CCOc1ccc(C2=Nn3c(nnc3-c3ccc(OC)cc3)SC2)cc1	106.1*	95.0*	34.4*	39.6*	72.6*	57.2*	51.6*
Cc1ccc(-c2csc(NC(=O)c3ccc([N+](=O)[O-])o3)n2)cc1	nt	nt	99.7*	nt	nt	nt	41.6*
CCC(=O)OCCNc1cc(Sc2nc3ccccc3[nH]2)c2nonc2c1[N+](=O)[O-]	-1.3	70.2*	53.6*	2.2	9.1	0.9	4.9
Cc1cc(-c2ccccc2)nc(N2CCN(c3ccccn3)CC2)n1	0.2	-11.3	25.6*	3.1	2.4	1.1	41.4*
COc1ccc(NC(=O)CSc2nc3c([nH]c4ccccc43)c(=O)n2C)c(OC)c1	nt	nt	-0.5	nt	nt	nt	nt
CC1=[N+](C)c2c(ccc3cccnc23)C1(C)C	1.4	20.0	26.5*	3.1	72.0*	62.6*	33.1*
COc1ccc2nc(SCC(=O)NC3CCCC3)c(C)cc2c1	nt	nt	44.6*	nt	nt	nt	26.7*
C=CCN(CC=C)C(=O)c1cc2ccccc2c(=O)o1	0.3	11.4	4.6	5.1	1.9	1.0	nt
COc1ccc(NC(=O)CSc2nccn2Cc2ccc(F)cc2)cc1	nt	nt	3.1	nt	nt	nt	nt
COc1cccc(Nc2nc(N)nc(-c3oc4ccccc4c3C)n2)c1	nt	75.9*	24.7*	9.5	12.0	13.6	34.6*
Cc1cccc(CS(=O)(=O)c2ncc(Cl)c(C(=O)Nc3c(C)cccc3C)n2)c1	nt	nt	35.0*	nt	nt	nt	11.2
COC(=O)Nc1nc(-c2ccccc2)c(C(=O)c2ccc(Cl)cc2)s1	-7.4	9.4	55.7*	10.9	-0.5	5.7	58.1*
O=C(Nc1ccccc1)c1ccsc1	2.7	12.4	2.9	1.8	1.3	2.9	nt
CCOC(=O)c1c(C)oc2ccc(OC(=O)COc3c(F)c(F)c(F)c(F)c3F)cc12	0.5	-1.8	-0.7	7.4	0.0	3.2	nt
Nc1nc(Cl)nc2c1ncn2[C@H]1C[C@H](O)[C@@H](CO)O1	-3.3	75.7*	89.5*	11.6	101.4*	95.0*	67.8*
SMILES	b-catenin transl	APP 5UTR inh	IEC-6 cytotox	MT stabilizer	Ba/F3 V617F tox	BaF3 tox	IEC-6 cytotox cf
O=C(CCCN1C(=O)/C(=C\c2ccccc2)SC1=S)Nc1ccc(O)cc1	-0.1	18.6	-2.0	2.3	0.4	5.1	nt
CCC1=Nc2cc(C(=O)NCCCOC)ccc2Sc2ccccc21	nt	94.8*	88.3*	25.0*	77.0*	79.1*	59.6*
CC[n+]1c(C=C2C=C(C)OC(C)=C2)sc2ccccc21	2.9	8.7	25.4*	1.4	99.9*	91.1*	26.7*
CCC1=Nc2cc(C(=O)NCc3ccco3)ccc2Sc2ccc(C)cc21	74.4*	94.3*	81.0*	4.2	85.9*	84.3*	65.4*
CC(C(=O)c1ccc(-c2ccccc2)cc1)[n+]1cccc(C(N)=O)c1 (centres undefined)	nt	nt	-1.8	nt	nt	nt	nt
CC1CCN(Cc2c(C(=O)N/N=C/c3cc(Br)ccc3O)nnn2-c2nonc2N)CC1	nt	nt	57.0*	nt	nt	nt	61.8*
COc1ccc(C)cc1NC(=O)CN(C)S(=O)(=O)c1ccc2c(c1)CC(C)N2C(C)=O (centres undefined)	nt	nt	-1.0	nt	nt	nt	nt
Cc1c(C(=O)N2CCCCC2)c(S(=O)(=O)N(C)Cc2ccccc2)c(C)n1C	nt	nt	-0.4	nt	nt	nt	nt
CCOc1ccc(S(=O)(=O)N2CCCC(C(=O)NCc3cccnc3)C2)cc1 (centres undefined)	nt	nt	5.7	nt	nt	nt	nt
Cc1[nH]c2c(ccc3cccnc32)c1C	-1.6	nt	-1.2	nt	-6.0	-1.3	nt
CCN(CC)S(=O)(=O)c1cccc(-c2n[nH]c(=S)n2/N=C/c2ccc(OC)cc2)c1	-0.9	-1.3	-1.4	2.3	2.6	9.9	nt
COC(=O)CCN1CCc2cc(N=Nc3ccc([N+](=O)[O-])cc3)ccc21	-2.1	nt	1.2	nt	-5.7	3.6	nt
Cc1ccc(NC(=O)/C=C/c2ccco2)nc1	146.2*	88.8*	85.6*	3.6	84.6*	81.9*	57.2*
COc1ccc(C(=O)N/C(=C\c2ccco2)C(=O)OCc2ccco2)cc1	-0.5	nt	-10.9	nt	-3.5	-2.9	nt
CC(=O)c1sc(NC(=O)c2ccccc2)nc1-c1ccccc1	-0.7	-101.2	-6.8	1.4	-1.6	8.9	nt
CCn1cc2nc(SCC(=O)Nc3ccc(OC)cc3OC)n(Cc3ccc(OC)cc3)c(=O)c2n1	nt	nt	61.5*	nt	nt	nt	41.7*
O=C(COc1cccc(Cl)c1)Nc1ccc2c(c1)CCC2	0.6	-19.2	6.9	3.4	-1.9	0.8	nt
CCCCOC1CC(c2ccc(OCc3ccc(OC)cc3)c(OC)c2)N(C)O1 (centres undefined)	0.7	1.1	1.4	3.9	-3.6	-1.8	nt
CCn1c(-c2ccc(N(C)C)cc2)nc2ccccc21	0.6	-95.6	30.2*	3.9	77.9*	67.8*	6.0
CC(=O)NC1=C(Nc2ccc(N(C)C)cc2)C(=O)c2ccccc2C1=O	nt	nt	67.4*	nt	nt	nt	41.4*
NNC(=O)c1cc(-c2cccs2)nc2ccccc12	-1.8	nt	31.8*	nt	3.6	4.1	2.8
CC(C)=CCN1CCN(Cc2cc(CC(C)C)n[nH]2)CC1CCO (centres undefined)	0.7	nt	-2.8	nt	-4.4	0.4	nt
O=C(NC(NC(=S)Nc1ccc(Cl)cc1Cl)C(Cl)(Cl)Cl)c1cccc([N+](=O)[O-])c1 (centres undefined)	-0.3	2.3	-1.1	7.1	0.6	7.6	nt
O=C(CCN1C(=O)c2ccccc2C1=O)OCN1C(=O)c2ccccc2C1=O	nt	12.6	-0.3	3.0	1.6	5.8	nt
Cn1cc([N+](=O)[O-])c(C(=O)Nc2ccc(C3CCCCC3)cc2)n1	6.0	-26.6	25.3*	3.6	0.2	1.9	30.4*

Source: PubChem BioAssay (several laboratories)
